Experimental data: ChEMBL document CHEMBL4513216, “Probing the Open Global Health Chemical Diversity Library for Multistage-Active Starting Points for Next-Generation Antimalarials” (ACS Infect Dis, 2020)

Assay: Toxicity liver stage against HepG2, at 10uM
Type: cell-based
Set-up: test concentration 10 uM, cell line HepG2-A16-CD81EGFP
Conditions: human, HepG2-A16-CD81EGFP cells; read-out: INHIBITION
In short: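 Uninfected HepG2-A16-CD81EGFP cells, 3 × 10^3 per well, 1536-well, plated on prespotted compound at 10 μM final, parasite-free screening media added to match infected plates; puromycin 10 μM positive, DMSO 0.5% negative; run in parallel with 48 h PbLuc assay at 37 °C, 5% CO2; viability by CellTiter-Glo luminescence, normalized to controls.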

| SMILES | cytotoxicity at 10 µM [%] |
| --- | --- |
| OCC1(CC2CC2)CCCN(Cc2cnc(N3CCOCC3)nc2)C1 (configuration not stated) | -0.274 |
| CN(CCN1CCCCC1)C(=O)c1cc(CN2CCOCC2)on1 | -22.7 |
| OC1(CN(Cc2cccnc2)C2CCCCC2)CNCCOC1 (configuration not stated) | -21 |
| CCNC(=O)NC(=O)CSC(C)c1ccccc1F (configuration not stated) | 15.6 |
| CCN(C)C(=O)CCC(=O)c1cccs1 | 3.9 |
| O=C1NCCCCC1NC(=O)C1(c2ccc3c(c2)OCCO3)CCCC1 (configuration not stated) | 0.969 |
| O=C(CCn1c(=O)oc2ccccc21)NCC(O)c1ccc(Cl)cc1 (configuration not stated) | -1.25 |
| O=C(CCn1cccn1)N1CC[C@@H](c2ccc3ccccc3c2)[C@H](O)C1 | 2.03 |
| Cc1nccc([C@H]2C[C@@H]3CCN(C(=O)c4c(C)noc4C)C[C@H]3O2)n1 | -83.3 |
| COc1ccc(C#N)cc1CSCCN1CCOCC1 | 6.14 |
| CC(=O)Oc1ccnc(C(F)(F)F)c1C(C)=O | -11.4 |
| CCS(=O)(=O)N1CCC2(CCCN(c3ncc(F)cn3)C2)C1 (configuration not stated) | 10.3 |
| Cc1cccc(CN2CCC3(CCC(CC(=O)N(C)C)CC3)CC2)n1 | -113 |
| CCc1cc(NCc2ccc(-n3cncn3)c(C)c2)n(C)n1 | -52.6 |
| CNC(=O)Cc1ccccc1NC(=O)N[C@H]1c2ccccc2C[C@H]1O | -36.1 |
| O=C(CCCn1ccnc1)NC1CCCN(c2ccccc2Cl)C1 (configuration not stated) | 4.86 |
| CC(=O)NCc1nnc2n1CCN(Cc1cccs1)C2 | -149 |
| CC(=O)N1CCC2(CC1)CC(Oc1ccccc1)CO2 (configuration not stated) | -8.77 |
| CC(C)c1cc(C2CCCN2C(=O)c2cn3ccsc3n2)no1 (configuration not stated) | -2.33 |
| O=C1CCC2(CCN(c3cccc(C(F)(F)F)n3)CC2)CN1CCO | -18.2 |
| CC(CS(C)(=O)=O)N(C(=O)c1ccc(Cl)s1)C1CC1 (configuration not stated) | 1.51 |
| Cc1occc1C(=O)N1CCc2ncnc(-c3cnn(C)c3)c2CC1 | -4.77 |
| CNC(=O)c1cccc(NCC(=O)Nc2cc(C)nn2C)c1C | -1.49 |

| SMILES | cytotoxicity at 10 µM [%] |
| --- | --- |
| Cc1ccoc1C(=O)NC1CCN(Cc2ccccc2C#N)CC1 | -3.51 |
| CCCn1cc(-c2cc(C(=O)N(C)C)c3ccc(C)cc3n2)cn1 | 4.99 |
| CCNC(=O)N1CCC(=Cc2ccccc2)CC1 | 3.87 |
| Cc1nc(C)n(CC2CCCN(CCOc3ccccc3C#N)C2)n1 (configuration not stated) | 4.61 |
| CNC(=O)CN1CCOCC2(CCCN(Cc3ccsc3)C2)C1 (configuration not stated) | 2.61 |
| CC(C)c1nn(C)c(N(C)C)c1CNC1CCCCNC1=O (configuration not stated) | 2.91 |
| CC(=O)C1(c2ccccc2)CCN(C(=O)c2ccc3nnnn3c2)CC1 | 20.1 |
| Cc1csc2nc3n(c(=O)c12)CCN(Cc1ccccn1)CC3 | -18.2 |
| Cc1cc(C(=O)N2C[C@@H]3CC[C@H]2CN(Cc2ccccn2)C3)nc(C)n1 | 2.36 |
| CCN(C(=O)C1CCC1)C(c1cccnc1)c1ccc2c(c1)CCO2 (configuration not stated) | -7.88 |
| CCN(CC)C(=O)CNC(=O)c1ccc(-c2ccsc2)nc1C | 22.9 |
| CC(C)=CCN1C(=O)[C@@H]2CC[C@H]1CN(c1ncccc1C(N)=O)C2 | 6.13 |
| CCCc1n[nH]c(C2CN(CC(=O)N(C)Cc3ccco3)CCO2)n1 (configuration not stated) | -4.84 |
| Cc1cc(-c2cnn(CCNC(=O)C3CC3)c2C2CC2)on1 | 11.7 |
| CN(C)C(=O)CCCNc1ncc2c(n1)CCN2c1ccccc1 | 2.29 |
| Cc1cccc(N2CCN(C(=O)NC(C)c3nncn3C)CC2)c1C (configuration not stated) | -4.41 |
| O=C(Cn1cnc2cc3c(cc21)OCCCO3)NC1CCCC1 | 3.92 |
| Cc1cc(C2CCCN2C(=O)c2cnn(C)c2)on1 (configuration not stated) | -1.85 |
| CSc1ccc(C)c(C(=O)Nc2c(C(N)=O)n[nH]c2C)c1 | 3.36 |
| CCCc1cc(=O)[nH]c2nnc(SCC(=O)NCCc3ccccc3)n12 | 14.2 |
| CNc1cc2c(nn1)CCN(C(=O)c1ccc3c(c1)OCO3)C2 | 6.85 |
| Cc1cccnc1CC(C)N(C)C(=O)c1ccoc1C (configuration not stated) | -12.6 |
| CC(C)NC(=O)CC1CC2(CCN(S(C)(=O)=O)CC2)c2ccccc21 (configuration not stated) | -2.48 |

| SMILES | cytotoxicity at 10 µM [%] |
| --- | --- |
| CCc1noc(C2CCCCN2C(=O)c2cccs2)n1 (configuration not stated) | 6.5 |
| CC(=O)N1CCC(C(=O)Nc2nc(C3CC3)cs2)CC1 | -3.28 |
| CC1c2ncc(Cn3cncn3)n2CCN1C(=O)Cc1cccs1 (configuration not stated) | 7.89 |
| COCCCNC(=O)CN1CCC(c2ccccc2)C1 (configuration not stated) | 20.3 |
| c1ncn(CC2CCCN(Cc3noc(C4CC4)n3)C2)n1 (configuration not stated) | 0.428 |
| Cc1n[nH]c(C)c1Sc1ccccc1NC(=O)N1CCOCC(O)C1 (configuration not stated) | -2.42 |
| COc1ccc(C(C)=O)c(OCC(=O)NC(C)c2ccc(F)cc2)c1 (configuration not stated) | 2.68 |
| Cc1nc(C)n(CC2CCCN(CCOc3cccc(F)c3)C2)n1 (configuration not stated) | -3.18 |
| COc1cc(N(C)CCC(O)c2ccccc2)ncn1 (configuration not stated) | -139 |
| CN1CCN(C[C@@H]2OC[C@H]3CN(Cc4ccsc4)CC[C@H]32)CC1 | -11 |
| Cc1cc(C)c(Cn2cncn2)cc1CN1CC[C@@H]2CC[C@H](C1)N2 | -3.96 |
| CC[C@@H]1N(C)CCC[C@]12CCC(=O)N2Cc1ccncc1 | 3.67 |
| O=C(CCc1ccsc1)N1CCCC(n2cncn2)C1 (configuration not stated) | -9.47 |
| CN(Cc1ccc(C(=O)Nc2sccc2C#N)cc1)Cc1ccno1 | -1.65 |
| COc1ccccc1OCC(=O)NCc1ncc(C)c(OC)c1C | -6.63 |
| CCn1cc2c(n1)CN(CC1CC1)CC2COCC1CC1 (configuration not stated) | -1.26 |
| COc1ccccc1N1CCC(CNCc2cccc(O)c2)C1 (configuration not stated) | -9.04 |
| c1ccc(-n2cncn2)c(CNCCn2cccn2)c1 | -4.29 |
| Cc1cc(C(=O)NCC2(C(N)=O)CCOCC2)nn1C(C)(C)C | -16.6 |
| CCCOc1cc(C)c2c(c1C)C[C@H]([C@H](C)C(=O)O)CC2 | -4.19 |
| CCC(Nc1nccc(C2CCCC2)n1)c1ccncc1 (configuration not stated) | -63.8 |
| Cc1ccc(CNCc2nnc3n2CC(C(F)(F)F)CC3)o1 (configuration not stated) | 9.87 |
| Cn1cnc(S(=O)(=O)N2CCOCC2)c1Cl | 5.9 |

| SMILES | cytotoxicity at 10 µM [%] |
| --- | --- |
| Cn1c(CCC(=O)N2CCCC3(CNC(=O)O3)C2)nc2cccnc21 (configuration not stated) | 2.3 |
| CCc1ccc(C2CC(=O)Nc3c2c(=O)n(C)c2ncnn32)cc1 (configuration not stated) | 8.16 |
| CN(C)CC1CN(c2ncnc3[nH]ccc23)CCO1 (configuration not stated) | 0.89 |
| Cc1ccc2cccc(C(=O)NCC3CCN(C(C)C)C3)c2n1 (configuration not stated) | -9.97 |
| Cc1cnc(NC(=O)N2CCCCCC2)s1 | -2.81 |
| COCCO[C@@H]1CCN(C(=O)c2occc2C)[C@H]1Cc1cnn(C)c1 | 5.1 |
| Cc1cc(C)c(CNC(=O)NCc2ccc3c(c2)OCCO3)c(=O)[nH]1 | -11.6 |
| CN(CCOCC(F)(F)F)CC1CCN(CCO)CC1 | 5.68 |
| Cc1nn(C)c(C)c1NC(=O)CN1CCCC1c1c(C)nn(C)c1C (configuration not stated) | -6.44 |
| COc1ccc(CN2C[C@@H]3OCC(=O)N(CC(N)=O)[C@@H]3C2)cc1 | -4.54 |
| O=C(Nc1ccc(F)cc1)C1CCN(Cc2noc(C3CC3)n2)CC1 | 4.05 |
| O=C(C1CCC2(CCN(CC3CCOCC3)CC2)O1)N1CCCC1 (configuration not stated) | 1.91 |
| CCOc1cccc(C(C)NCc2ccc(OC)c(OC)c2OC)c1 (configuration not stated) | 29.4 |
| CCNc1cc2c(nn1)CCN(C(=O)c1cccc3c1OCCO3)C2 | -8.42 |
| COc1ccccc1CC(=O)NCc1c(C)nc2cc(=O)[nH]n2c1C | -6.8 |
| CC(C)Oc1ncnc2c1CCN(Cc1ccc(F)cc1)CC2 | 5.68 |
| CC1CCN(S(=O)(=O)c2cccnc2)c2ccccc2S1 (configuration not stated) | 5 |
| CS(=O)(=O)N1CC[C@H]2O[C@H](C(=O)NCc3cccnc3)CC[C@H]21 | -7.24 |
| O=C(CCNCc1cccc2c1OCCCO2)NC1CCCC1 | 0.66 |
| O=C1CCC2(CCCN(C(=O)Cc3cccnc3)C2)N1 (configuration not stated) | 6.88 |
| CC(NC(=O)NCCCN(C)S(C)(=O)=O)c1cccc(Cl)c1 (configuration not stated) | 3.44 |
| O=C(Nc1cc(C(F)(F)F)c[nH]c1=O)N1CCCSCC1 | -5.77 |
| CCN1CC2(CCOCC2)c2cc(NS(=O)(=O)CC)ccc21 | -104 |

| SMILES | cytotoxicity at 10 µM [%] |
| --- | --- |
| CCN(C(=O)CN1CCN(CC(C)O)CC1)C1=CCCCC1 (configuration not stated) | 8.67 |
| Cc1ccc(CS(=O)(=O)NCc2ccco2)cc1 | -2.11 |
| NC(=O)CSCC(=O)NC1(c2cccc(Br)c2)CC1 | -13.9 |
| CCOc1ccccc1OCC(=O)NCc1ncc(C)c(OC)c1C | 1.09 |
| CC(C)N(C)CCNC(=O)N(C)CC1CCOCC1 | -17.2 |
| Cc1nc(O)cc(C2(C)CCCNC2)n1 (configuration not stated) | 2.98 |
| CCc1noc(C)c1C(=O)N(C)Cc1ncc(C)c(OC)c1C | -1.06 |
| CN1CCC/C1=N\S(=O)(=O)c1ccc(NC(=O)c2ccco2)cc1 | 4.56 |
| CC(=O)Nc1cccc(OCCNC(=O)N(C)Cc2ccncc2)c1 | 4.77 |
| CC(C)c1nn(C)c(Cl)c1CNCC(O)c1cccc(F)c1 (configuration not stated) | -1.83 |
| COc1ccc(O[C@H]2COCCN(Cc3c[nH]c4ccccc34)C2)cc1 | 1.82 |
| CN(C)c1ncc(NC(=O)c2ccccc2C(F)(F)F)cn1 | -9.66 |
| COc1ccccc1CC(=O)N1CCC(NCc2cccnc2)CC1 | -5.7 |
| Cn1ccc(CN2CCC(CO)CC2)cc1=O | 5.1 |
| CO[C@@H]1CC[C@H]2[C@H]1OCCN2C(=O)c1ccc(C)o1 | 3.68 |
| CCOc1ccccc1-c1noc(CN2CCN(CCOC)CC2)n1 | -4.9 |
| Cc1cccc(CN2CCCn3c(nnc3Cn3cccn3)C2)n1 | -0.124 |
| CSCC[C@@H](CO)NC(=O)c1sc(-c2ccccc2Cl)nc1C | 14.3 |
| Cc1cc(S(=O)(=O)N2CCCc3ccccc32)sc1C(=O)O | -13.5 |
| COC(=O)CC1CSCCN1C(=O)CCc1c(C)nn(C)c1C (configuration not stated) | -2.65 |
